# Test results: paper PMC7709506 (ESMO Open, 2020)
# Columns and labels:
# [1] = test system: advanced or metastatic solid tumours; test: Preliminary antitumour activity; format: in vivo, human
# [2] = test system: UGT1A1; settings: human liver microsomes; cited from earlier work
# [3] = Plasma pharmacokinetics after single and multiple dosing; format: in vivo, human; settings: for Accumulation ratio, geometric mean (CV %): AUC0–last day 15 / day 1; for Mean (SD) metabolite to parent ratio: ORM-21444 AUC0–last / ODM-203 AUC0–last
# In short: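 Oral once-daily test compound. Capsule single dose on day 1 after a low-phosphate light breakfast. In tablet cohorts, one capsule dose was followed a week later by continuous daily tablets from 200 mg. Plasma sampled on day 1 and day 8 or 15 predose and 0.1–24 h post-dose, plus predose from day 8. Cmax, Tmax and AUC0–last (linear trapezoidal) were log-transformed. Accumulation = day 15/day 1 AUC; metabolite ratio = metabolite/parent AUC.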
# [4] = test system: FGFR and VEGFR pathways; test: Soluble biomarkers of FGFR and VEGFR pathways; design: species or system human; settings: in vivo
# In short: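 Plasma FGF23, sVEGFR2, sVEGFR1, VEGF, FGF2 and PGF were sampled at baseline, day 8 and day 29 during oral test compound dosing and analysed in batches during or at study end. Values are expressed as percentage change from baseline (day 1 predose).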
smiles,measurement,setting,value
Cn1cc(-c2ccc3c(c2)ncn3-c2cc(NS(=O)(=O)C3CC3)cc(-c3ccc(F)cc3F)c2)cn1 [ODM-203],overall response rate,"[1]; RECIST, all evaluable (7/76 patients)",9.2%
same,disease control rate,[1]; all evaluable,57.9%
same,median progression-free survival,[1]; non-FGFR patients,12.4 weeks
same,disease control rate,[1]; non-FGFR tumours,52.3%
same,overall response rate,[1]; non-FGFR tumours (3/44),6.8%
same,patients without disease progression at 16 weeks,[1]; non-FGFR tumours (16/42),38.1%
same,patients without disease progression at 16 weeks,[1]; overall (24/71),33.8%
same,median progression-free survival,[1]; patients with FGFR aberration(s),16.1 weeks
same,disease control rate,[1]; tumours with FGFR aberrations,65.6%
same,overall response rate,[1]; tumours with FGFR aberrations (4/32),12.5%
same,patients without disease progression at 16 weeks,[1]; tumours with FGFR aberrations (8/29),27.6%
same,IC50,[2],100 nM
same,interindividual variability of steady-state AUC (coefficient of variation),[3]; 400 mg tablet group at day 15,90%
same,"Accumulation ratio, geometric mean (CV %)",[3]; tablet 200 mg (n=3),2.3 (23)
same,"Accumulation ratio, geometric mean (CV %)",[3]; tablet 300 mg (n=3),2.3 (123)
same,"Accumulation ratio, geometric mean (CV %)",[3]; tablet 400 mg (n=24),5.5 (76)
same,Mean (SD) metabolite to parent ratio,"[3]; tablet 200 mg, Day 1 (n=3)",0.043 (0.022)
same,Mean (SD) metabolite to parent ratio,"[3]; tablet 200 mg, Day 15 (n=3)",0.085 (0.043)
same,Mean (SD) metabolite to parent ratio,"[3]; tablet 300 mg, Day 1 (n=3)",0.061 (0.030)
same,Mean (SD) metabolite to parent ratio,"[3]; tablet 300 mg, Day 15 (n=3)",0.094 (0.004)
same,Mean (SD) metabolite to parent ratio,"[3]; tablet 400 mg, Day 1 (n=25)",0.048 (0.034)
same,Mean (SD) metabolite to parent ratio,"[3]; tablet 400 mg, Day 15 (n=24)",0.117 (0.031)
same,average Tmax in different cohorts,[3]; after a single dose,6 to 10 h
same,individual Tmax range,[3]; after a single dose,3 to 24 h
same,average accumulation ratios,"[3]; based on AUC0–last, different cohorts",2.3–5.5
same,tablet formulation compared with capsule formulation,[3]; in vivo,higher exposure and lower variability
same,AUC ratio (metabolite ORM-21444 to ODM-203),[3]; steady state,less than 0.15
same,half-life,"[3]; suggested by accumulation ratios, different cohorts",30 to 70 h
same,"Cmax, geometric mean (CV %)","[3]; tablet 200 mg, Day 1 (n=3)",1539 (9) ng/mL
same,"Median (min, max) Tmax","[3]; tablet 200 mg, Day 1 (n=3)",8.0 (7.7 to 11.1) h
same,"Cmax, geometric mean (CV %)","[3]; tablet 200 mg, Day 15 (n=3)",3118 (28) ng/mL
same,Mean (SD) Caverage,"[3]; tablet 200 mg, Day 15 (n=3)",2560 (719) ng/mL
same,"Median (min, max) Tmax","[3]; tablet 200 mg, Day 15 (n=3)",8.0 (6.0 to 11.2) h
same,"Cmax, geometric mean (CV %)","[3]; tablet 300 mg, Day 1 (n=3)",2608 (46) ng/mL
same,"Median (min, max) Tmax","[3]; tablet 300 mg, Day 1 (n=3)",6.0 (4.1 to 6.1) h
same,"Cmax, geometric mean (CV %)","[3]; tablet 300 mg, Day 15 (n=3)",4906 (148) ng/mL
same,Mean (SD) Caverage,"[3]; tablet 300 mg, Day 15 (n=3)",5652 (5460) ng/mL
same,"Median (min, max) Tmax","[3]; tablet 300 mg, Day 15 (n=3)",6.1 (3.1 to 8.7) h
same,"Cmax, geometric mean (CV %)","[3]; tablet 400 mg, Day 1 (n=25)",1933 (49) ng/mL
same,"Median (min, max) Tmax","[3]; tablet 400 mg, Day 1 (n=25)",6.3 (3.1 to 24.7) h
same,"Cmax, geometric mean (CV %)","[3]; tablet 400 mg, Day 15 (n=24)",9070 (81) ng/mL
same,Mean (SD) Caverage,"[3]; tablet 400 mg, Day 15 (n=24)",8928 (5148) ng/mL
same,"Median (min, max) Tmax","[3]; tablet 400 mg, Day 15 (n=24)",6.0 (0.0 to 23.3) h
same,"percentage mean changes in soluble markers FGF23, VEGFR2, VEGF and PGF",[4],appeared to be dose dependent
